Legend:
MS2 coat protein [1] = test: apparent Kd, MS2 coat protein; higher = weaker binding; RNA-MaP array; tryptophan 2.4 mM where present; conditions: designed as: OFF switch for tryptophan
Summary of the method: (§1)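 Stalled E. coli RNA polymerase produced the designs on Illumina sequencing-chip clusters. SNAP-549-labelled MS2 coat protein was added from 0.7 or 1.5 nM, doubling to 3 µM, without and then with constant ligand, in 100 mM Tris-HCl pH 7.5, 80 mM KCl, 4 mM MgCl2, BSA, DTT, yeast tRNA and Tween-20. The apparent Kd is the median of filtered per-cluster fits of green signal normalised to red-channel RNA signal and control-cluster median Fmax.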

MS2 coat protein [2] = test: apparent Kd, MS2 coat protein; higher = weaker binding; RNA-MaP array; theophylline 2 mM where present
Summary of the method: as §1

[3] = designed as: OFF switch for theophylline, no ligand
[4] = ligand present: theophylline, designed as: OFF switch for theophylline
[5] = designed as: ON switch for theophylline, no ligand
[6] = ligand present: theophylline, designed as: ON switch for theophylline

Sequence	apparent Kd (MS2 coat protein [2]; [3]) [nM]	apparent Kd (MS2 coat protein [2]; [4]) [nM]	apparent Kd (MS2 coat protein [2]; [5]) [nM]	apparent Kd (MS2 coat protein [2]; [6]) [nM]	also measured
AUUGUGAAGUCGGCCGCCACUGGUUAGUUUAACCUCAUGUAACAUGAGGAUCACCCAUGUAAUGACAGGACCGGGACAAUAGUAA	–	–	–	–	apparent Kd (MS2 coat protein [1]; no ligand): 187 nM; apparent Kd (MS2 coat protein [1]; ligand present: tryptophan): 151 nM
UGACGAUACCUGGAUACCAGCGACAUGAGGAUCACCCAUGUAUGAGGAUCAGCCAUGUUAUGCCCUUGGCAGCCACGAAGGUCUU	33	224	–	–	–
GGUAUUGGAACAGAUACCAGUAUCUGUUGAUCCUACAUGAGGAUCACCCAUGUUAGAAAGUACCCUUGGCAGCUGUAAUAAUGCC	48.1	81.6	–	–	–
UUCUACAUGAGGAUCACCCAUGUAAACGAUACCAGACGAGUAUUAGUCCCUUGGCAGCGUAGAGUGUCGUUUAUAGUAGGAUACC	–	–	22.7	–	–
AAUGAACAUGAGGAUCACCCAUGUCGUGAUACCAGCCGUAAGAGUGGCCCUUGGCAGCGCCAUGAGGACAACAACAUACAUGAGG	–	–	24.3	27	–
AAACAUUGCUCAGAUACCAGACAUGAGGAUCACCCAUGUACCAAGGUAACCGAAAGGCAUGUCCCUUGGCAGCUGAGCAAUGAAA	13.7	240	–	–	–
GGUGGCUGGAUCGAUACCAGCCACCACCGAUAGACCACAUGAGGAUCACCCAUGUUGGGUGGCCCUUGGCAGCGGUCCGGCUGCC	–	–	278	1290	–
AAACGUUGCUCAGAUACCAGACAUGAGGAUCACCCAUGUACCAAGGUACCCGAAAGGAAUGUCCCUUGGCAGCUGAGCAACGAAA	9.57	21.6	–	–	–
AUACCUAGUGAGUCGUGUUUCUUUUCAGAUACCAGACUUUUCGUUGUCCCUUGGCAGCUGUUUUACAUGAGGAUCACCCAUGUUG	15.7	23.6	–	–	–
ACAUGAGGAUCACCCAUGUUCCUCGCCGAUACCAGUGAAGAAGAACGCCCUUGGCAGCGGAAAGAAUAUAUUGGAGAUGAUAUAU	219	316	–	–	–
ACUAGUUGUGCAGAUACCAGACAUGAGGAUCACCCAUGUUUGGGAUCUAAUGAUCAUCUUGUCCCUUGGCAGCUGUACAUCUAGA	78.5	33.9	–	–	–
AGCCCUGUGCUAGAUACCAGCUACAUGAGGAUCACCCAUGUGCGUCAGAAAUGACUGUGUAGCCCUUGGCAGCUAAAUGCAUGUA	11.8	28	–	–	–
UAAUAAAUAAGUGAUACCAGCGAGAAAACAUGAGGAUCACCCAUGUUCGCCCAUGUUAAGCGCCCUUGGCAGCACAAAUAUAAAA	26.1	84.9	–	–	–
ACGUCCGGAUUGAUCGUGGGCAUGGUCGAUACCAGUAUUUUAAUCUACCCUUGGCAGCGACAUGAGGAUCACCCAUGUGCGAUGA	16.9	42.6	–	–	–
AUAACAUGAGGAUCACCCAUGUAAGCAGAUACCAGCUAGGAAACUAGCCCUUGGCAGCUGCAAUCAUGGGUGUGGUAUCUGCUAA	28.2	39.7	–	–	–
ACGACGCAUAGUGAUACCAGUAGAACAUGAGGAUCACCCAUGUCAGAUAUGUUCUAAUACUGCCCUUGGCAGCACUAUGCGUCAG	–	–	260	134	–
AAAUAGGUAGGAGAUACCAGAUACGUUAACAUGAGGAUCACCCAUGUGUAUGCACUUAGUGUCCCUUGGCAGCUCGAGGAUCUGG	–	–	30.7	35.3	–
AACAUGAGGAUCACCCAUGUAAUAUGGGAUACCAGAGACGAAAGUCUCCCUUGGCAGCCCAAGCUGCUCCAUACGAAAGUAUGGU	–	–	65.2	18	–
CUGGCAGGAUGAUCCGCUGUCAGGGCUGAUACCAGCCACGAAAGUGGCCCUUGGCAGCAGCAAACAUGAGGAUCACCCAUGUAAA	–	–	144	266	–
AACAUGAGGAUCACCCAUGUUUUAUGGGAUACCAGAGACGAAAGUCUCCCUUGGCAGCCCAAGCUGCUCCAUACGAAAGUAUGGU	–	–	14.3	14	–
AGCCCAUUACAUGAGGAUCACCCAUGUGAUACCAGUCAGGAAACUGACCCUUGGCAGCGCAUGAGGAUCACCCAUGCGCUGGGCA	12	11.4	–	–	–
UCGUGUAUAUCGGAUACCAGUGAAAUCGAUACAUGAGGAUCACCCAUGUGAGAGGAUGUACACCCUUGGCAGCUGUAUAUAUCUA	–	–	32.8	14.7	–
AAACGUUGCUCAGAUACCAGACAUGAGGAUCACCCAUGUACCAAGGUAAAGAAAUAACGUGUCCCUUGGCAGCUGAGCAACGAAA	11	113	–	–	–
ACAUGAGGAUCACCCAUGUCACGGCACGAUACCAGCUGAUCCGGUGGCCCUUGGCAGCGUCACGUUUGGUCCCGCGGAUGACACG	–	–	64.3	60.4	–
AUGUCGUUGAAUACAGCGGCAUGGAGUGAUACCAGAAUGAUCAAAUUCCCUUGGCAGCAUCACAUGAGGAUCACCCAUGUUCGAU	–	–	29.1	34.3	–
ACAUCCAGAUUAAUCGUGGGCAUACUCGAUACCAGUAUUUUAAUCUACCCUUGGCAGCGACAUGAGGAUCACCCAUGUGCGAUGA	12.8	21.1	–	–	–
GGCGGACUUAUAGAUACCAGCACAUGAGGAUCACCCAUGUAUGGUCGCACCUCAGUCCUGUGCCCUUGGCAGCUAUAAUAGAUUU	19.7	115	–	–	–

Sequence	apparent Kd (MS2 coat protein [2]; [3]) [nM]	apparent Kd (MS2 coat protein [2]; [4]) [nM]	apparent Kd (MS2 coat protein [2]; [5]) [nM]	apparent Kd (MS2 coat protein [2]; [6]) [nM]	also measured
UCGUGUAUAUCGGAUACCAGUGAAAUCGAUACAUGAGGAUCACCCAUGUGAGUUGAUGUACACCCUUGGCAGCUGUAUAUAUCUA	–	–	16.2	12.4	–
UAUACAUGAGGAUCACCCAUGUGCCAUGAUACCAGACAUGAAAAUGUCCCUUGGCAGCAUGGUGAUUGUAUAGCGGGAAACCCGA	–	–	160	196	–
UGGUACAUGAGGAUCACCCAUGUUCCAGAUACCAGUGUCCCGCUGCACCCUUGGCAGCUGGUGGCACAUGAGGAUCACCCAUGUG	15	17.1	–	–	–
UUUGAUAGGACAGAUACCAGCGUGUUAUAGAACAUGAGGAUCACCCAUGUAGUGAUCAAGCGCCCUUGGCAGCUGGUUUGUUAGG	–	–	229	395	–
CGAUGAUCGAGGGAUACCAGAAAUGGUAUUCCUUUAUUUCUUACAUGAGGAUCACCCAUGUUCCCUUGGCAGCUUUUGAUCAUCG	86.5	149	–	–	–
AAUAAAUCACAUGAGGAUCACCCAUGUGAUACCAGCCUGGAAACAGGCCCUUGGCAGCACAUGAGGAUCACCCAUGUGCUAAAUA	8.81	8.4	–	–	–
CGCAACCCUAAGGGAUUGUGGUUAUUAGAUACCAGUAUGAUGCAAUACCCUUGGCAGCUAAUACAUGAGGAUCACCCAUGUUGCG	–	59.5	–	–	–
AGCGACAUGCGUGAUACCAGCUACAUGAGGAUCACCCAUGUAAGUAGGAAACUACUGUGUAGCCCUUGGCAGCACAAUGCAUGUC	19.8	43.5	–	–	–
CAGCCUGGUUGGUAAAUCCCUCAUCGUGAUACCAGUCGAGUGAUCGACCCUUGGCAGCACAUGAGGAUCACCCAUGUGCUCGUAU	25.1	23.1	–	–	–
UCUUACUUGGUAGAUACCAGCGUGUUAUCUUUCUUUUGACAUGAGGAUCACCCAUGUAUAUGCCCUUGGCAGCUGCGUAGUGUGU	–	–	33.7	32.5	–
AUCGUACCUAAUGAUACCAGCAAGUGAUCAUAACAUGAGGAUCACCCAUGUAAUCAGUGAUGCCCUUGGCAGCAUAAUCGAUACA	–	–	146	88	–
UGUACAUGAGGAUCACCCAUGUUACGCGAUACCAGACAUGAGAGUGUCCCUUGGCAGCGUGGAGCUGAUACGGCGGGAAGCCGGA	–	–	43.7	39.5	–
GUGGAGACAUGAGAUACCAGUCUCUUUAACAUGAGGAUCACCCAUGUAAUGCUCCUCGGAGACCCUUGGCAGCUCAGUAUGAUGA	39.9	157	–	–	–
ACGACGCAUACAGAUACCAGUAGAACAUGAGGAUCACCCAUGUCUGAGGCGCUCCGCCACUGCCCUUGGCAGCUGUAUGCGUCAG	–	–	9.7	14.2	–
ACAUGAAGAACAGCGGUGGGCGCGCUCGAUACCAGUAUUUUAACCUACCCUUGGCAGCGACAUGAGGAUCACCCAUGUGAGAUGA	17.3	26.9	–	–	–
ACACACAUGAGGAUCACCCAUGUAAUAGAUACCAGUGACGCGGUGCACCCUUGGCAGCUGCUGCUGAGUGAUGGUUCCCUCGGAA	21.1	34.7	–	–	–
GCAAUACAUGAGGAUCACCCAUGUGCAGAUACCAGAGGUGUAUGCCUCCCUUGGCAGCUGCGACGCUCUGGCAUCUUGUGGGAUG	–	–	51.8	48.8	–
ACACAUGAGGAUCACCCAUGUCCAAUAGAUACCAGUGAUACGGUGCACCCUUGGCAGCUGUUGCUGAGUGAUGGUUCCCUCGGAA	–	–	125	164	–
AGCAUGUUAUCAGAUACCAGACAUCUUUUAAUACAUAUUACAUGAGGAUCACCCAUGUUGGUCCCUUGGCAGCUGAAAUAUUUCA	–	–	256	80.5	–
AGACAUGUAGGAUAAUUGACUAUUACAGAUACCAGACUGUCUAAUGUCCCUUGGCAGCUGCAUUACAUGAGGAUCACCCAUGUUA	22.6	20.2	–	–	–
AUCAUGUAAUCAGAUACCAGACAUCUUUUAAUACAUAUUACAUGAGGAUCACCCAUGUUGGUCCCUUGGCAGCUGAAAUAUUUUU	–	–	197	86.8	–
GGCGGACUUAUAGAUACCAGCACAUGAGGAUCACCCAUGUUUGGUCGCACCUCAGUCCUGUGCCCUUGGCAGCUAUGAUAGAUUU	17.3	95.1	–	–	–
AUCGUACCUGAGGAUACCAGCAUGUGAUCAUAACAUGAGGAUCACCCAUGUAAUCAGUGAUGCCCUUGGCAGCUUGGUCGGUACA	–	–	51.6	26.4	–
AUAACAUGAGGAUCACCCAUGUAGAGUGAUACCAGACUACGUAAUGUCCCUUGGCAGCACAAGUAAAGUUACGAAUAAUGAUAGA	–	–	179	50.8	–
GACAUGAGGAUCACCCAUGUAUUGGGUGAUACCAGCCUGAAUCAUGGCCCUUGGCAGCACCGCGCUAACUUUAUGUUUGCGAACC	–	–	49.7	160	–
UGACAUUGCUCAGAUACCAGACAUGAGGAUCACCCAUGUACCAAGAAAGUACAAUAAAAUGUCCCUUGGCAGCUGAGCAAUGUCU	66.8	487	–	–	–

— the EternaBench riboswitch data
